Screening results as filed in PubChem BioAssay.
M5 ag = human M5 muscarinic receptor agonists, primary screen, CHO-K1 cells, Fluo-8 calcium fluorescence; Muscarinic acetylcholine receptor M5 (Homo sapiens), P08912; CHO-K1 hM5 cells; 0% DMSO wells, 100% maximal acetylcholine response; activation, % at 3 µM; 0.19% of 360,000 active;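 active = activation above the run's mean over test compounds plus 3 SD, cut at about 23% in these data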;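 also: signal is peak over basal fluorescence ratio across the kinetic read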
Target sequence (P08912 whole entry, looked up): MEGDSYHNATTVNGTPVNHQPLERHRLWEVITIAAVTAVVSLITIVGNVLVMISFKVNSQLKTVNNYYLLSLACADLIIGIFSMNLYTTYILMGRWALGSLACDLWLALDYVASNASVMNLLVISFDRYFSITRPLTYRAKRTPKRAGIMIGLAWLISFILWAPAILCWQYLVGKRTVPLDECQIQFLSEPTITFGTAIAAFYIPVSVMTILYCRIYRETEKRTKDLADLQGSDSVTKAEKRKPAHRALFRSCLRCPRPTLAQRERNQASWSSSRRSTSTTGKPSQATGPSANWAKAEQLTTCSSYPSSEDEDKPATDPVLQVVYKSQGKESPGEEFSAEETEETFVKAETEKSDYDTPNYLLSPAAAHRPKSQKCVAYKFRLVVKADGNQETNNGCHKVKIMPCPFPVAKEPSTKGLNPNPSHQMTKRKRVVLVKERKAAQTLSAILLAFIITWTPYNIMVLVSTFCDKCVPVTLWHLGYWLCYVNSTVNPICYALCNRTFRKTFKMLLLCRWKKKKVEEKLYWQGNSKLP
M5 antag = human M5 muscarinic receptor antagonists, primary screen, CHO cells, Fluo-8 calcium fluorescence; Muscarinic acetylcholine receptor M5 (Homo sapiens), P08912; CHO-hM5 cells, ACh EC80; inhibition, % at 3 µM; 0.59% of 360,000 active; AID 624040, 2012;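 active = inhibition above a per-plate cutoff, the mean of that plate's test compounds plus 3 SD, cut at about 27% in these data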;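 also: 0% = acetylcholine EC80 with DMSO and 100% = DMSO without agonist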
M4 PAM = human M4 muscarinic receptor positive allosteric modulators, primary screen, CHO-K1 cells, Fluo-8 calcium fluorescence; CHO-K1 hM4/Gqi5, ACh EC20; 0% = ACh EC20, 100% = maximal ACh; activation, % at 3 µM; 0.4% of 360,000 active;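 active = activation above its plate's cutoff, the mean activation of sample wells plus 3 SD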
CHRM5 PAM = human M5 muscarinic receptor positive allosteric modulators, primary screen, CHO-K1 cells, Fluo-8 calcium fluorescence; Muscarinic acetylcholine receptor M5 (Homo sapiens), P08912; CHO-K1 hM5, ACh EC20 PAM; 0% = ACh EC20, 100% = ACh EC100; activation, % at 3 µM; 0.3% of 360,000 active;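 active = activation above the run cutoff, the mean activation of all test compounds plus 3 SD, cut at about 18% in these data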
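Measured by: Fluo-8 calcium fluorescence; material: human M5 receptor in CHO-K1 cells; schedule: Post-acetylcholine fluorescence recording 140 s; benchmarks: low control EC20 acetylcholine (0%), high control EC100 acetylcholine (100%); read-out: Max/basal fluorescence ratio as % of EC20–EC100 ACh window; compound: single dose, 3 µM nominal final test concentration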
CHRM4 antagonist = human M4 muscarinic receptor antagonists, primary screen, CHO cells, Fluo-8 calcium fluorescence | Muscarinic acetylcholine receptor M4 (Homo sapiens), P08173 | CHO-hM4 cells, ACh EC80 | inhibition, % at 3 µM | 0.73% of 360,000 active | AID 624125, 2012;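 active = inhibition above its plate's cutoff, the mean inhibition of sample wells plus 3 SD, cut at about 27% in these data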;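 also: 0% = acetylcholine EC80 with DMSO and 100% = DMSO without agonist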
M4 ag = human M4 muscarinic receptor agonists, primary screen, CHO-K1 cells, Fluo-8 calcium fluorescence | CHO-K1 hM4/Gqi5; vehicle 0%, full acetylcholine response 100% | activation, % at 3 µM | 0.14% of 360,000 active;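 active = activation above the run mean over all test wells plus 3 SD, cut at about 32% in these data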;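 also: peak over basal fluorescence ratio per well then scaled between controls; 0% = DMSO wells and 100% = acetylcholine at EC100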
Numbers without * were called inactive; ! = not active in a repeat. Hits are enriched below; roughly 1.9% of the tested compounds scored in any of these assays.

SMILES	M5 ag	M5 antag	M4 PAM	CHRM5 PAM	CHRM4 antagonist	M4 ag
COC(=O)C1=C(c2ccc(C(C)=O)cc2)C[C@@H]2CC[C@H]1N2C(=O)NCc1ccc(C(F)(F)F)cc1	37.8*	12.7	-6.2	-19.3	2.2	35.6*
O=C(c1ccc(Cl)cc1)C1CCCN(Cc2ccc3c(c2)OCCO3)C1 (configuration not stated)	-10.3	-8.0	-14.8	-6.8	4.4	1.8
C[C@]12CCC3C(CC[C@@H]4C[C@@H](O)CC[C@]34C)C1CC[C@@H]2O (some centres not stated)	20.2	4.8	-1.8	-8.4	-8.3	7.7
Cc1ncc(CN2CCCC(C(=O)c3ccc(C(C)(C)C)cc3)C2)s1 (configuration not stated)	-5.0	29.0*	-21.9	-19.1	22.8	9.8
CN1C[C@H](CO)C=C2c3cccc4[nH]cc(c34)C[C@H]21	1.1	4.2	7.1	2.6	-11.6	2.3
ClC1C(Cl)C(Cl)C(Cl)C(Cl)C1Cl (configuration not stated)	83.6*!	35.0*!	3.5	-21.1	-10.1	5.1
CCOC(=O)[C@]12Cc3cc(C)ccc3[C@H]1N(C1CCCCC1)C(=O)c1ccccc12	26.8*	5.5	-2.5	9.1	20.4	2.8
CN(C)CCN(C(=O)COc1ccc(Cl)cc1)c1nc2cc3c(cc2s1)OCO3	-6.5	3.8	-7.0	-0.8	-1.3	0.2
CC12C=CC(=O)C=C1CC(O)C1C2CCC2(C)C1CCC2(C)O (configuration not stated)	-1.5	13.3	11.0	5.5	-6.6	1.8
CC1C2Cc3ccc(O)cc3[C@]1(C)CCN2CCc1ccccc1 (some centres not stated)	-5.3	7.6	-12.4	-18.6	1.2	3.3
O=C(Oc1ccc([N+](=O)[O-])cc1)N1CCC(N2CCCCC2)CC1	-8.5	3.6	-16.9	-4.4	56.5*	-0.3
COC1=C(OC)[C@]23CCc4ccc(OC)c(OC)c4[C@]2(CCN3C)CC1=O	-2.1	16.2	13.5	2.3	-7.3	0.9
C#CCOC(=O)C1=CCCN(C)C1	97.3*	96.9*	-18.8	-15.7	73.9*	69.6*
CCN(CC)c1ccc(/C=C/[N+](=O)[O-])cc1	96.2*	90.2*	-28.0	-30.6	28.6*	71.2*
CC(C)[N+]12CCC(CC1)C(C(O)(c1ccccc1)c1ccccc1)C2 (configuration not stated)	-20.6	42.6*	-14.7	-30.5	54.2*	-0.8
C[N+](C)(N)CCOC(=O)C(O)(c1ccccc1)C1CCCCC1 (configuration not stated)	-20.1	99.5*	-14.7	-30.2	99.5*	1.0
O=[N+]([O-])c1cc(O)c(O)c([N+](=O)[O-])c1	-0.5	7.9	-0.4	-3.5	5.2	1.0
CCn1ccnc1CN1CCCC(C(=O)c2cccc(C(F)(F)F)c2)C1 (configuration not stated)	-9.4	1.3	-20.4	-10.7	46.8*	3.1
N#CC(CCN1CCOCC1)(c1ccccc1)c1ccccc1	-11.7	27.5*	-7.2	-15.5	13.6	0.7
Clc1ccccc1CNC1CN2CCC1CC2 (configuration not stated)	-7.7	32.4*	-9.9	-18.4	17.1	0.4
CC(=O)OC1CC2OC3C=C(C)CCC3(C)C1(C)C21CO1 (configuration not stated)	2.5	-6.7	0.3	3.9	-6.1	0.1
COc1cc(/C=C(/C)[N+](=O)[O-])ccc1OCc1ccccc1Cl	-1.5	27.1*	-10.7	1.8	29.2*	0.8
O=C(c1ccc(Cl)cc1)C1CCCN(Cc2ccc3ncccc3c2)C1 (configuration not stated)	-12.0	13.6	-22.0	-30.5	27.9*	8.2
O=C(Cc1ccccc1)Oc1cccc(N2C(=O)CCC2=O)c1	4.8	-0.7	-3.1	-5.1	1.2	-0.1
CN1C2CCC1CC(OC(=O)c1ccc(Cl)cc1)(C(=O)O)C2 (configuration not stated)	-2.9	-2.7	28.8*	5.2	16.0	1.1
SMILES	M5 ag	M5 antag	M4 PAM	CHRM5 PAM	CHRM4 antagonist	M4 ag
O=C(c1ccc2c(c1)OCO2)C1CCCN(CC2CCCCC2)C1 (configuration not stated)	-11.0	7.9	-23.8	-11.0	40.9*	0.2
C[C@]12CC[C@@H](O)CC1=CCC1C2CC[C@@]2(C)C1CC[C@@H]2O (some centres not stated)	-0.3	-1.0	7.7	-0.5	-27.7	3.6
CCOC(=O)[C@]12Cc3ccc(C)cc3[C@H]1N(C1CCCCC1)C(=O)c1ccccc12	10.5	6.3	1.7	13.2	5.9	-2.7
CCC1(NS(=O)(=O)c2ccc(N)cc2)C(=O)N(C)C(=O)N(C)C1=O	-9.4	18.2	5.9	-37.5	-2.8	-0.1
[Cl][Pt+2][Cl].[NH-]C1CCCCC1[NH-] (configuration not stated)	0.6	1.3	-1.5	-4.0	-3.5	0.7
CCC1C2CC3C4N(C)c5ccccc5C45CC(C2C5O)N3C1O (configuration not stated)	0.4	-3.5	11.4	1.5	-16.2	1.6
CCc1nn2c(=O)c(F)c(N3CCNCC3)nc2s1	2.0	4.0	7.4	-1.4	-4.3	0.4
O=C1NCN(c2ccccc2)C12CCNCC2	-3.6	-1.1	9.7	0.4	-5.0	0.8
O=C(Cc1ccccc1)N1CCN(Cc2ccc(Cl)cc2)CC1	1.4	-27.4	7.7	22.3*	-8.4	2.2
O=C(c1cccc(Cl)c1)C1CCCN(Cc2cccc3cnccc23)C1 (configuration not stated)	-8.2	16.6	-19.7	-20.5	12.4	4.8
CC(C)(C)N1Cc2ccccc2C1=N	-13.0	-4.0	-2.2	30.9*	-4.9	1.0
C[C@H]1CC[C@@H]2N(C1)C[C@H]1[C@@H]3C[C@H]4[C@@H](CC(=O)[C@H]5C[C@@H](O)CC[C@@]54C)[C@@H]3CC[C@H]1[C@]2(C)O	-5.9	1.0	-18.2	-7.7	84.5*	1.1
